Assay results reported in ChEMBL document CHEMBL3580567 (J Med Chem, 2015).
≈ marks a conversion by molar mass, not a printed value. Calls of active or inactive are those of the source. The rule behind the calls is not given here.

Tests used:
[1] = Thermodynamic solubility in phosphate buffer at pH 7.4 after 24 hrs by UV spectra analysis; type: physicochemical; settings: read-out: Therm_solubility
In short: (§1)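 Thermodynamic solubility: about 1 mg of solid was saturated in 200 µL buffer and stirred 24 h at rt at 320 rpm, then centrifuged. Supernatant was diluted with buffer-MeCN 80:20 and read by UV at its absorbance maximum. Values were quantified against a calibration line from a 10 mM DMSO stock, checked with a quality-control standard. Runs were in triplicate. The buffers were pH 7.4 phosphate 45 mM and NH4Cl for the basic pH.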

[2] = Induction of primary neuronal stem cell differentiation derived from subgranular zone of dentate gyrus of Wistar rat hippocampus assessed as upregulation of TuJ1 expression at 10 uM incubated for 7 days followed by 48 hrs incubation in presence of serum and absence of EGF by DAPI staining-based fluorescence microscopic analysis; type: functional; settings: Primary neuron
In short: (§2)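 Neurospheres came from the SGZ of the dentate gyrus of adult male Wistar rats (8-12 weeks). They were grown in DMEM/F12 with 10 ng/mL EGF, 10 ng/mL FGF and B27. After 3 days, cultures were treated with compounds for 7 days. They were then plated on poly-L-lysine coverslips for 48 h with serum and without growth factors. Cells were immunostained for TuJ1 and MAP-2 with DAPI nuclei. Positive cells were counted by fluorescence microscopy in five NS per condition over three independent experiments. Untreated cultures gave basal values.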

[3] = Induction of primary neuronal stem cell maturation derived from subgranular zone of dentate gyrus of Wistar rat hippocampus assessed as upregulation of MAP-2 expression at 10 uM incubated for 7 days by DAPI staining-based fluorescence microscopic analysis; type: functional; settings: Primary neuron; in short: as §2
[4] = Induction of primary neuronal stem cell differentiation derived from subgranular zone of dentate gyrus of Wistar rat hippocampus assessed as upregulation of TuJ1 expression at 10 uM incubated for 7 days followed by 48 hrs incubation in presence of serum and absence of EGF by DAPI staining-based fluorescence microscopic analysis in presence of melatonin receptor antagonist luzindole; type: functional; settings: Primary neuron; in short: as §2
[5] = Induction of primary neuronal stem cell maturation derived from subgranular zone of dentate gyrus of Wistar rat hippocampus assessed as upregulation of MAP-2 expression at 10 uM incubated for 7 days by DAPI staining-based fluorescence microscopic analysis in presence of melatonin receptor antagonist luzindole; type: functional, tissue-based; settings: Primary neuron; in short: as §2
[6] = Solubility in the water; type: physicochemical; settings: buffer
[7] = molecular target: T1, Melatonin receptor type 1A (Homo sapiens, UniProt P48039); test: Displacement of 2-[125I]-iodomelatonin from human melatonin receptor-1 transfected in CHO cell membranes after 120 mins
T1 sequence (P48039 whole entry): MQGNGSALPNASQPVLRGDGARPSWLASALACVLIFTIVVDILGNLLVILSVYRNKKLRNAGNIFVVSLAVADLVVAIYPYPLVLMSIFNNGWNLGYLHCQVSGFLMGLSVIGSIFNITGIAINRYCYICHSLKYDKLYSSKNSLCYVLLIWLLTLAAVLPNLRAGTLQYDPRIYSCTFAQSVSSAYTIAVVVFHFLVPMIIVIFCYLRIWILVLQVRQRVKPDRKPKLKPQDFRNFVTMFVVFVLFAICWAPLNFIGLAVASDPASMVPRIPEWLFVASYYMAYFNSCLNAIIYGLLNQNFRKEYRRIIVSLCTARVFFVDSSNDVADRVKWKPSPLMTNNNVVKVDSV

[8] = molecular target: T2, Melatonin receptor type 1B (Homo sapiens, UniProt P49286); test: Displacement of 2-[125I]-iodomelatonin from human melatonin receptor-2 transfected in CHO cell membranes after 120 mins
T2 sequence (P49286 whole entry): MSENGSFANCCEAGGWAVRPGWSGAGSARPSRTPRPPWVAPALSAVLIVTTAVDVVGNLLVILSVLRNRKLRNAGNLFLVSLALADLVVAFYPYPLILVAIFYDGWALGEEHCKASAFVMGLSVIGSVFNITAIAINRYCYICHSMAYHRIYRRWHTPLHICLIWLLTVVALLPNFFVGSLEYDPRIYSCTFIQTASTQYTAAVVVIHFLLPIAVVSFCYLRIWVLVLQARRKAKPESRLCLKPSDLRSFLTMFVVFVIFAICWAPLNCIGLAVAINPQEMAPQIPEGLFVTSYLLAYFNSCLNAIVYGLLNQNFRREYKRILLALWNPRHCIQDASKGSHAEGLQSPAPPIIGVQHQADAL

Homo sapiens = species on record: Homo sapiens; test: Selectivity ratio of Ki for human melatonin receptor-1 to Ki for human melatonin receptor-2
[9] = molecular target: T1, Melatonin receptor type 1A; test: Agonist activity at human melatonin receptor-1 transfected in CHO cell membranes after 1 hr by GTPgammaS binding assay; type: functional
[10] = molecular target: T2, Melatonin receptor type 1B; test: Agonist activity at human melatonin receptor-2 transfected in CHO cell membranes after 1 hr by GTPgammaS binding assay; type: functional
[11] = molecular target: T3, Melatonin receptor type 1B (Homo sapiens) (UniProt P49286); test: Agonist activity at human melatonin receptor-2 transfected in CHO cell membranes after 1 hr by GTPgammaS binding assay relative to melatonin; type: functional
T3 sequence (whole entry): T2 sequence (P49286 whole entry)
In short: (§3)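 CHO membranes (20 µg/mL) stably expressing human MT1 or MT2 in 20 mM HEPES pH 7.4, 100 mM NaCl, 3 µM GDP, 3 mM MgCl2, 20 µg/mL saponin. Incubated with 0.2 nM [35S]GTPγS for 1 h at rt, then filtered. Non-specific binding defined with 10 µM GTPγS. Seven concentrations in duplicate; EC50 and Emax fitted.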

[12] = molecular target: T1, Melatonin receptor type 1A; test: Agonist activity at human melatonin receptor-1 transfected in CHO cell membranes after 1 hr by GTPgammaS binding assay relative to melatonin; type: functional; in short: as §3
[13] = Thermodynamic solubility in buffer at pH 5.5 after 24 hrs by UV spectra analysis; type: physicochemical; settings: read-out: Therm_solubility
[14] = Thermodynamic solubility in NH4Cl buffer at pH 9.3 after 24 hrs by UV spectra analysis; type: physicochemical; settings: read-out: Therm_solubility; in short: as §1
[15] = molecular target: T4, 5-hydroxytryptamine receptor 1A (Rattus norvegicus, UniProt P19327); test: Displacement of [3H]8-OH DPAT from rat 5HT1A receptor expressed in CHO cells after 30 mins by liquid scintillation counting analysis; type: cell-based
T4 sequence (P19327 whole entry): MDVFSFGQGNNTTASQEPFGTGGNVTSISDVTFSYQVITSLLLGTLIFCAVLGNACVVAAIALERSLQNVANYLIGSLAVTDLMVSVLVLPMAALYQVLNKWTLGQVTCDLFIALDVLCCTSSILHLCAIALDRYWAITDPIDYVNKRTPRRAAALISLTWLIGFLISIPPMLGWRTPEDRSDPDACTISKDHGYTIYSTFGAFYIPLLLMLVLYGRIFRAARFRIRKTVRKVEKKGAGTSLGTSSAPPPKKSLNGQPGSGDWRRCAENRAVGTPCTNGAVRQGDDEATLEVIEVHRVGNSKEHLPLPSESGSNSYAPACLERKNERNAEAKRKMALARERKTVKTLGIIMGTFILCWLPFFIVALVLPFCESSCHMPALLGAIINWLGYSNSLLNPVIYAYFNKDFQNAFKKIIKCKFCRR

[16] = molecular target: 5-hydroxytryptamine receptor 2A (Rattus norvegicus, UniProt P14842); test: Displacement of [3H]DOB from rat 5HT2A receptor expressed in mouse NIH/3T3 cells after 30 mins by liquid scintillation counting analysis; type: cell-based
5-hydroxytryptamine receptor 2A, sequence (P14842 whole entry): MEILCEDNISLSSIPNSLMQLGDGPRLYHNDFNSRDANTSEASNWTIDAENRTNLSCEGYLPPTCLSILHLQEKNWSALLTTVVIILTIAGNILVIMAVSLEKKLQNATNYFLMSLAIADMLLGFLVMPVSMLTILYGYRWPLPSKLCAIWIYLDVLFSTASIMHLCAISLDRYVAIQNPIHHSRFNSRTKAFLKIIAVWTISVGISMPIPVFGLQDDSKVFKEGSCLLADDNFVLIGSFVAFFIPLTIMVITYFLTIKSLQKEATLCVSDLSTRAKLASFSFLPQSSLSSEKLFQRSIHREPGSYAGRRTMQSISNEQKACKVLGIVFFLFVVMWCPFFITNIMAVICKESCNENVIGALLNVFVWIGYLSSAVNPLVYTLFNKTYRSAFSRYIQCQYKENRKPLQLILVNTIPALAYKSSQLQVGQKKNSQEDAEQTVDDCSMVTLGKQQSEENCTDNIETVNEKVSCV

SMILES: COc1ccc2[nH]cc(CCNC(C)=O)c2c1 [MELATONIN]
- solubility thermodynamic at 24 h [1]: 6640 µM (≈ 1540 µg/mL)
- Activity [2]: Active
- Activity [3]: Active
- Activity [4]: inactive
- Activity [5]: inactive
- solubility [6]: 400 µM (≈ 92.9 µg/mL)

SMILES: COc1ccc2[nH]cc(Cc3nnc(C)o3)c2c1
- Ki [7]: 210 nM
- Ki [8]: 16 nM
- Ratio Ki (Homo sapiens): 10
- EC50 [9]: > 1000 nM
- EC50 [10]: 71 nM
- Emax [11]: 24%
- solubility thermodynamic at 24 h [1]: 970 µM (≈ 236 µg/mL)

SMILES: COc1ccc2[nH]cc(Cc3nc(C)no3)c2c1
- Ki [7]: 170 nM
- Ki [8]: 44 nM
- Ratio Ki (Homo sapiens): 3.9
- EC50 [9]: 711 nM
- Emax [12]: 16%
- EC50 [10]: 295 nM
- Emax [11]: 48%
- solubility thermodynamic at 24 h [1]: 1160 µM (≈ 283 µg/mL)

SMILES: COc1ccc2[nH]cc(Cc3ncc(C)o3)c2c1
- Ki [7]: 280 nM
- Ki [8]: > 1000 nM
- EC50 [9]: 989 nM
- Emax [12]: 23%

SMILES: CC(=O)NCCc1c(Cc2ccccc2)[nH]c2ccccc12
- Activity [2]: inactive

SMILES: COc1ccc2[nH]cc(Cc3n[nH]c(=O)o3)c2c1
- Ki [7]: > 1000 nM
- Ki [8]: 160 nM
- EC50 [10]: > 1000 nM

SMILES: COc1ccc2[nH]cc(Cc3n[nH]c(=S)o3)c2c1
- Ki [7]: > 1000 nM
- Ki [8]: 535 nM
- EC50 [10]: > 1000 nM

SMILES: C=CCNC(=O)CCc1c[nH]c2ccc(OC)cc12
- Ki [7]: 2.5 nM
- Ki [8]: 0.45 nM
- Ratio Ki (Homo sapiens): 5.5
- EC50 [9]: 204 nM
- Emax [12]: 92%
- EC50 [10]: 11 nM
- Emax [11]: 88%

SMILES: CCNc1nnc(Cc2c[nH]c3ccc(OC)cc23)s1
- Ki [7]: > 1000 nM
- Ki [8]: 17 nM
- Ratio Ki (Homo sapiens): > 500
- EC50 [10]: 110 nM
- Emax [11]: 35%
- solubility thermodynamic at 24 h [13]: 1720 µM (≈ 495 µg/mL)
- solubility thermodynamic at 24 h [1]: 1420 µM (≈ 409 µg/mL)
- solubility thermodynamic at 24 h [14]: 1440 µM (≈ 414 µg/mL)
- Activity [2]: Active

SMILES: C#CCNC(=O)Cc1c[nH]c2ccc(OC)cc12
- Ki [7]: 14 nM
- Ki [8]: 3.8 nM
- Ratio Ki (Homo sapiens): 3.6
- EC50 [9]: 289 nM
- Emax [12]: 67%
- EC50 [10]: 81 nM
- Emax [11]: 82%

SMILES: COc1ccc2[nH]cc(CCc3ncc(C)o3)c2c1
- Ki [7]: > 1000 nM
- Ki [8]: 498 nM
- EC50 [10]: 503 nM
- Emax [11]: 32%

SMILES: COc1ccc2cccc(CCNC(C)=O)c2c1 [AGOMELATINE]
- solubility thermodynamic at 24 h [1]: 804 µM (≈ 196 µg/mL)

SMILES: C=CCNC(=O)Cc1c[nH]c2ccc(OC)cc12
- Ki [7]: 17 nM
- Ki [8]: 4.9 nM
- Ratio Ki (Homo sapiens): 3.5
- EC50 [9]: 525 nM
- Emax [12]: 64%
- EC50 [10]: 132 nM
- Emax [11]: 70%

SMILES: COc1ccc2[nH]cc(CCN(C)C)c2c1 [MEBUFOTENIN]
- Ki [7]: 210 nM
- Ki [8]: 16 nM
- Ratio Ki (Homo sapiens): 10
- EC50 [9]: 257 nM
- Emax [12]: 62%
- EC50 [10]: 112 nM
- Emax [11]: 28%
- Ki [15]: 11 nM
- Ki [16]: 92 nM

SMILES: COc1ccc2[nH]cc(Cc3n[nH]c(=O)n3C)c2c1
- Ki [7]: > 1000 nM
- Ki [8]: 560 nM
- EC50 [10]: > 1000 nM

SMILES: COc1ccc2[nH]cc(CCc3nnco3)c2c1
- Ki [7]: 570 nM
- Ki [8]: 68 nM
- Ratio Ki (Homo sapiens): 8.6
- EC50 [9]: > 1000 nM
- EC50 [10]: 457 nM
- Emax [11]: 25%

SMILES: COc1ccc2[nH]cc(CCc3nc(C)no3)c2c1
- Ki [7]: > 1000 nM
- Ki [8]: > 1000 nM

SMILES: C#CCNC(=O)CCc1c[nH]c2ccc(OC)cc12
- Ratio Ki (Homo sapiens): 5
- Emax [12]: 106%
- Emax [11]: 99%
- Activity [2]: Active
- Activity [3]: inactive

SMILES: CCn1c(CCc2c[nH]c3ccc(OC)cc23)n[nH]c1=S
- Ki [7]: > 1000 nM
- Ki [8]: > 1000 nM
- solubility thermodynamic at 24 h [13]: 131 µM (≈ 39.6 µg/mL)
- solubility thermodynamic at 24 h [1]: 137 µM (≈ 41.4 µg/mL)
- solubility thermodynamic at 24 h [14]: 208 µM (≈ 62.9 µg/mL)

SMILES: COc1ccc2[nH]cc(CCc3n[nH]c(=O)n3C)c2c1
- Ki [7]: > 1000 nM
- Ki [8]: > 1000 nM
- solubility thermodynamic at 24 h [13]: 860 µM (≈ 234 µg/mL)
- solubility thermodynamic at 24 h [1]: 1100 µM (≈ 301 µg/mL)
- solubility thermodynamic at 24 h [14]: 1410 µM (≈ 383 µg/mL)

SMILES: CCn1c(Cc2c[nH]c3ccc(OC)cc23)n[nH]c1=S
- Ki [7]: > 1000 nM
- Ki [8]: 220 nM
- EC50 [10]: > 1000 nM

SMILES: COc1ccc2[nH]cc(CCc3n[nH]c(=S)o3)c2c1
- Ki [7]: > 1000 nM
- Ki [8]: 530 nM
- EC50 [10]: 1100 nM
- Emax [11]: 32%
- solubility thermodynamic at 24 h [13]: 907 µM (≈ 250 µg/mL)
- solubility thermodynamic at 24 h [1]: 3460 µM (≈ 953 µg/mL)
- solubility thermodynamic at 24 h [14]: 18700 µM (≈ 5140 µg/mL)
